Results from ChEMBL document CHEMBL5620366, “Design, synthesis and biological evaluation of peptidomimetic benzothiazolyl ketones as 3CLpro inhibitors against SARS-CoV-2” (Eur J Med Chem, 2023).

Tests used:
[1] = target: Replicase polyprotein 1ab (Severe acute respiratory syndrome coronavirus 2, UniProt P0DTD1); experiment: Inhibition of recombinant SARS-CoV-2 3CLpro using Dacyl-KTSAVLQSGFRKME-Edans as substrate preincubated for 10 mins followed by substrate addition measured for 5 mins by FRET assay
[2] = target: Procathepsin L (Homo sapiens) (UniProt P07711); experiment: Inhibition of cathepsin L (unknown origin) using Z-FR-AMC at 20 uM as substrate measured for 10 mins by fluorescence based assay relative to control
Chain of Procathepsin L (Homo sapiens) (P07711 114-333 limits assumed): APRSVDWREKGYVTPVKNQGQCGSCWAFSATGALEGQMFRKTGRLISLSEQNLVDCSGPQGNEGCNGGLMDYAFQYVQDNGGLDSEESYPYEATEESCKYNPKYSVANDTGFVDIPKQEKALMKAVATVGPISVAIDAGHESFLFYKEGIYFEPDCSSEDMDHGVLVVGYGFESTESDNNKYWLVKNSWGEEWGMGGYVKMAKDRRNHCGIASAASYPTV

[3] = target: Chymotrypsinogen A (Bos taurus) (UniProt P00766); experiment: Inhibition of bovine pancreatic alpha-chymotrypsin using N-succinyl-AAPF-AMC as substrate at 20 uM preincubated for 10 mins followed by substrate addition measured for 10 mins by fluorescence based assay relative to control; settings: time 20.0 min
Summary of the method: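 Chymotrypsin (5 nM final) was preincubated 10 min with 20 μM compound in PBS, pH 7.4. The reaction was started with N-succinyl-AAPF-AMC (10 μM final). Fluorescence (ex 380/em 460 nm) was read every 1 min for 10 min.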

[4] = Selectivity index, ratio of CC50 for African green monkey Vero E6 cells to EC50 for SARS-CoV-2 WIV04 infected in African green monkey Vero E6 cells; type: toxicity; settings: read-out: Ratio CC50/EC50
Vero C1008 = experiment: Cytotoxicity against African green monkey Vero E6 cells incubated for 48 hrs by Luminescent cell viability assay; type: toxicity, cell-based; settings: chlorocebus sabaeus, vero c1008, 48 h
Summary of the method: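 Vero E6 cells were seeded at 2.5 × 10³/well and grown 48 h, then exposed to compound at 0.5–200 μM for a further 48 h (n = 3). Viability was read by a luminescent cell-viability reagent after 10 min. Values came from curve fitting.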

SARS-CoV-2 = experiment: Antiviral activity against SARS-CoV-2 WIV04 infected in African green monkey Vero E6 cells assessed as reduction in viral replication preincubated cells for 1 hr followed by viral infection for 24 hrs by real-time fluorescence quantitative PCR method; type: functional, organism-based; settings: Severe acute respiratory syndrome coronavirus 2, WIV04, Vero C1008
[5] = Oral bioavailability in ICR mouse at 20 mg/kg measured for 24 hrs by LC-MS/MS analysis; type: ADME, organism-based; settings: in vivo
Summary of the method: (§1)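 ICR mice, three per group, randomly assigned, received a single 20 mg/kg oral dose, with a parallel 10 mg/kg IV group for bioavailability. Blood was sampled at 0.25, 0.5, 1, 2, 4, 6, 8 and 24 h. Plasma was protein-precipitated with MeOH plus internal standard and quantified by LC-MS/MS. Parameters came from non-compartmental analysis.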

[6] = AUC (0 to infinity) in ICR mouse at 20 mg/kg, po measured for 24 hrs by LC-MS/MS analysis; type: ADME, organism-based; settings: in vivo; summary of the method: as §1
[7] = AUC (0 to t) in ICR mouse at 20 mg/kg, po measured for 24 hrs by LC-MS/MS analysis; type: ADME, organism-based; settings: in vivo; summary of the method: as §1
[8] = Cmax in ICR mouse at 20 mg/kg, po measured for 24 hrs by LC-MS/MS analysis; type: ADME, organism-based; settings: in vivo; summary of the method: as §1
[9] = Half life in ICR mouse at 20 mg/kg, po measured for 24 hrs by LC-MS/MS analysis; type: ADME, organism-based; settings: in vivo; summary of the method: as §1
[10] = AUC (0 to infinity) in ICR mouse at 10 mg/kg, iv measured for 24 hrs by LC-MS/MS analysis; type: ADME, organism-based; settings: in vivo
Summary of the method: (§2)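 Male/female unspecified ICR mice, three per group, randomly assigned, given a single intravenous dose of 10 mg/kg. Whole blood was drawn at 0.083, 0.25, 0.5, 1, 2, 4, 8 and 24 h. Plasma (20 μL) was precipitated with MeOH containing internal standard, then analysed by LC-MS/MS. Parameters came from non-compartmental analysis.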

[11] = AUC (0 to t) in ICR mouse at 10 mg/kg, iv measured for 24 hrs by LC-MS/MS analysis; type: ADME, organism-based; settings: in vivo; summary of the method: as §2
[12] = Half life in ICR mouse at 10 mg/kg, iv measured for 24 hrs by LC-MS/MS analysis; type: ADME, organism-based; settings: in vivo; summary of the method: as §2

Q: For `CC(C)(C)OC[C@H](NS(=O)(=O)C(F)(F)F)C(=O)N1[C@@H]2CC[C@@H](C2)[C@H]1C(=O)N[C@@H](C[C@@H]1CCNC1=O)C(=O)c1nc2ccccc2s1`, which IC50 [1] is on record?
A: Its IC50 is 2740 nM.

Q: For `CN(C)S(=O)(=O)N[C@H](C(=O)N1[C@@H]2CC[C@@H](C2)[C@H]1C(=O)N[C@@H](C[C@@H]1CCNC1=O)C(=O)c1nc2ccccc2s1)C(C)(C)C`, which IC50 [1] is on record?
A: Its IC50 is 584 nM.

Q: With `CC(C)(C)OC(=O)N[C@H](C(=O)N1[C@@H]2CC[C@@H](C2)[C@H]1C(=O)N[C@@H](C[C@@H]1CCNC1=O)C(=O)c1nc2ccccc2s1)C(C)(C)C` as the compound, how does the IC50 [1] read?
A: Its IC50 is 5000 nM.

Q: For `O=C1NCC[C@H]1C[C@H](NC(=O)[C@@H]1[C@H]2CC[C@H](C2)N1C(=O)[C@H](CC1CCCCC1)NS(=O)(=O)C(F)(F)F)C(=O)c1nc2ccccc2s1`, which IC50 [1] is on record?
A: The IC50 was 5140 nM.

Q: For `O=C1NCC[C@H]1C[C@H](NC(=O)[C@@H]1[C@H]2CC[C@H](C2)N1C(=O)[C@@H](NS(=O)(=O)C(F)(F)F)C12CC3CC(CC(C3)C1)C2)C(=O)c1nc2ccccc2s1`, which inhibition [2] is on record?
A: The inhibition was 27%.

Q: And the inhibition [3]?
A: The inhibition was 55.8%.

Q: What about the selectivity ratio [4] of the same compound?
A: The selectivity ratio was 300.

Q: What about the CC50 (Vero C1008) of the same compound?
A: Its CC50 is 54000 nM.

Q: And the EC50 (SARS-CoV-2)?
A: The EC50 was 180 nM.

Q: What about the F [5] of the same compound?
A: The F was 48.1%.

Q: And the AUC [6]?
A: The AUC was 33207 ng·h/mL.

Q: And the AUCt [7]?
A: The AUCt was 32473 ng·h/mL.

Q: What about the Cmax [8] of the same compound?
A: Its Cmax is 9327 ng/mL.

Q: What about the t1/2 [9] of the same compound?
A: The t1/2 was 126 min.

Q: And the AUC [10]?
A: Its AUC is 34308 ng·h/mL.

Q: What about the AUCt [11] of the same compound?
A: The AUCt was 33780 ng·h/mL.

Q: What about the t1/2 [12] of the same compound?
A: The t1/2 was 82.8 min.

Q: And the IC50 [1]?
A: Its IC50 is 1650 nM.

Q: With `COc1ccc(C[C@H](NS(=O)(=O)C(F)(F)F)C(=O)N2[C@@H]3CC[C@@H](C3)[C@H]2C(=O)N[C@@H](C[C@@H]2CCNC2=O)C(=O)c2nc3ccccc3s2)cc1` as the compound, how does the IC50 [1] read?
A: The IC50 was 5340 nM.

Q: For `CC(C)(F)C(=O)N[C@H](C(=O)N1[C@@H]2CC[C@@H](C2)[C@H]1C(=O)N[C@@H](C[C@@H]1CCNC1=O)C(=O)c1nc2ccccc2s1)C(C)(C)C`, which IC50 [1] is on record?
A: The IC50 was 1270 nM.

Q: For `CC(C)(C)[C@H](NC(=O)C(F)(F)F)C(=O)N1[C@@H]2CC[C@@H](C2)[C@H]1C(=O)N[C@@H](C[C@@H]1CCNC1=O)C(=O)c1nc2ccccc2s1`, which F [5] is on record?
A: The F was 47.25%.

Q: What about the AUC [6] of the same compound?
A: Its AUC is 2161 ng·h/mL.

Q: What about the AUCt [7] of the same compound?
A: The AUCt was 2155 ng·h/mL.

Q: What about the Cmax [8] of the same compound?
A: The Cmax was 1597 ng/mL.

Q: What about the t1/2 [9] of the same compound?
A: The t1/2 was 54.6 min.

Q: What about the AUC [10] of the same compound?
A: The AUC was 2284 ng·h/mL.

Q: What about the AUCt [11] of the same compound?
A: Its AUCt is 2281 ng·h/mL.

Q: And the t1/2 [12]?
A: The t1/2 was 28.2 min.

Q: What about the IC50 [1] of the same compound?
A: The IC50 was 110 nM.

Q: With `[2H]C([2H])([2H])C(=O)N[C@H](C(=O)N1[C@@H]2CC[C@@H](C2)[C@H]1C(=O)N[C@@H](C[C@@H]1CCNC1=O)C(=O)c1nc2ccccc2s1)C(C)(C)C` as the compound, how does the IC50 [1] read?
A: The IC50 was 527 nM.

Q: What does the source list for `CC(C)(C)[C@H](NC(=O)C(F)(F)F)C(=O)N1C[C@H]2[C@@H]([C@H]1C(=O)N[C@H](C#N)C[C@@H]1CCNC1=O)C2(C)C` [NIRMATRELVIR]?
A: CC50 (Vero C1008): > 500000 nM; F [5]: 22.85%; AUC [6]: 1029 ng·h/mL; AUCt [7]: 1023 ng·h/mL; Cmax [8]: 1819 ng/mL; t1/2 [9]: 30.6 min; AUC [10]: 2241 ng·h/mL; AUCt [11]: 2240 ng·h/mL; t1/2 [12]: 25.2 min

Q: For `CC(C)(C)[C@H](NS(=O)(=O)C(F)(F)F)C(=O)N1[C@@H]2CC[C@@H](C2)[C@H]1C(=O)N[C@@H](C[C@@H]1CCNC1=O)C(=O)c1nc2ccccc2s1`, which selectivity ratio [4] is on record?
A: Its selectivity ratio is 429.

Q: What about the CC50 (Vero C1008) of the same compound?
A: Its CC50 is 137000 nM.

Q: And the EC50 (SARS-CoV-2)?
A: Its EC50 is 320 nM.

Q: What about the F [5] of the same compound?
A: The F was 67.98%.

Q: What about the AUC [6] of the same compound?
A: The AUC was 5153 ng·h/mL.

Q: What about the AUCt [7] of the same compound?
A: The AUCt was 5143 ng·h/mL.

Q: And the Cmax [8]?
A: Its Cmax is 3342 ng/mL.

Q: What about the t1/2 [9] of the same compound?
A: Its t1/2 is 45.6 min.

Q: What about the AUC [10] of the same compound?
A: The AUC was 3857 ng·h/mL.

Q: What about the AUCt [11] of the same compound?
A: Its AUCt is 3783 ng·h/mL.

Q: And the t1/2 [12]?
A: Its t1/2 is 44.4 min.

Q: What about the IC50 [1] of the same compound?
A: The IC50 was 868 nM.
